This passage reports yeast fitness results from the RNAGym collection of RNA variant scans (doi:10.1126/science.aae0568).

Variants at the floor of the assay were thinned out.

The chains are these.
B1: tRNA (parent)
chain: GUUCCGUUGGCGUAAUGGUAACGCGUCUCCCUCCUAAGGAGAAGACUGCGGGUUCGAGUCCCGUACGGAACG

In this data set the parent is B1. Put plainly: yeast fitness relative to wild type (ratio to wild type); higher = fitter; tRNA-Arg(CCU), competitive growth, 37 C, YPD. Summed up: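 Gene amplicons from the start population and from each of six end populations were read by 100-nucleotide paired-end sequencing. Those end populations came from pooled Saccharomyces cerevisiae strains carrying tRNA-Arg(CCU) gene variants at the native locus, competed in YPD at 37°C for 24 hours. Fitness relative to wild type was worked out from changes in genotype frequencies. Genotypes needed ≥ 100 starting reads, and estimates < 0.5 were set to 0.5.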
Take A14G U35A A42U C46G G56A: the yeast fitness stood at 0.524.

Turning to A14G U54G A70C, the yeast fitness was no more than 0.5.

On to A14U A40C A57C, for which the yeast fitness was no more than 0.5.

Take A14U A37U C62G A70U: the yeast fitness was no more than 0.5.

Regarding A14U A15C C24A U26A G50C, the yeast fitness turned out to be 0.544.

On to A14G G18C A21U C29G C66U, for which the yeast fitness was no more than 0.5.

A14G C31A C46U G56C A69U: the yeast fitness was no more than 0.5.

As to A14G G18A U26A, the yeast fitness is no more than 0.5.

With A14G G23C C27A G51A, the yeast fitness is no more than 0.5.

In the case of A14G C31U C55A, the yeast fitness amounted to 0.552.

In the case of A14U A40U G67A, the yeast fitness is 0.539.

Turning to A14U A21C C29U, the yeast fitness is 0.538.

As to A14G C31G C46G, the yeast fitness was 0.577.

A14U A37G G44C A45C G50A C55G C66A: the yeast fitness amounted to 0.539.

A14G U16A C24G A45G C62A A69C: the yeast fitness was no more than 0.5.

A14G G23C C29A: the yeast fitness is no more than 0.5.

Take A14G G23A C27G: the yeast fitness was no more than 0.5.

On to A14U A40G C62G, for which the yeast fitness is no more than 0.5.

As to A14G C31G A69C, the yeast fitness is 0.652.

For the variant A14G U16G C24G U26C U47G G50C, the yeast fitness was found to be 0.515.

Consider A14U C22A A43G G52C, for which the yeast fitness is no more than 0.5.

As to A14G U47C, the yeast fitness is 0.871.

In the case of A14G U47A, the yeast fitness came to 0.776.

On to A14G U47G, for which the yeast fitness was 0.516.

As to A14G C33U A43G, the yeast fitness is no more than 0.5.

Consider A14G U28C A40U, for which the yeast fitness was 0.691.

Take A14U A20C U28C C46U G58A: the yeast fitness worked out at 0.678.

As to A14U A40C A57C C60U, the yeast fitness was no more than 0.5.

With A14U A15G A43C G52A G56A C62G A65G, the yeast fitness is 0.607.

Regarding A14U A37C, the yeast fitness worked out at 0.627.

Regarding A14U A37G, the yeast fitness is 0.6.

Regarding A14G G56A G67C, the yeast fitness is no more than 0.5.

A14G C31G A45U C62U: the yeast fitness turned out to be 0.669.

For the variant A14G G25C G51C C60U G67A, the yeast fitness is no more than 0.5.

As for A14G U26C A37G G67A, the yeast fitness came to 0.539.

On to A14U A15G A65G, for which the yeast fitness is no more than 0.5.

As to A14G C46U G50C C55U A57U C62G, the yeast fitness is 0.571.

Regarding A14U A70C, the yeast fitness was found to be 0.596.

On to A14G G67C, for which the yeast fitness worked out at 0.763.

A14G G18A A21U U26C G48A: the yeast fitness is no more than 0.5.

In the case of A14G U47A A69C, the yeast fitness was no more than 0.5.

For the variant A14U A43C A65U, the yeast fitness is no more than 0.5.

Take A14G G39C U47C: the yeast fitness was no more than 0.5.

In the case of A14U C22A A43G G68C, the yeast fitness is no more than 0.5.

Turning to A14U A15G C49G, the yeast fitness is no more than 0.5.

Take A14U A21U C49U G67C: the yeast fitness is no more than 0.5.

Regarding A14G U47C G68A, the yeast fitness is no more than 0.5.

Turning to A14G G17A A37G, the yeast fitness is 0.536.

Turning to A14G G17C G58C, the yeast fitness is no more than 0.5.

For A14U A15C C31G G50A, the yeast fitness stood at 0.665.

As to A14U A43U A45G, the yeast fitness came out at 0.634.

With A14G C31U C55A A70G, the yeast fitness was no more than 0.5.

As to A14U A43G C55G, the yeast fitness was no more than 0.5.

In the case of A14U A20G A69C, the yeast fitness was no more than 0.5.

As for A14G G25A A69U, the yeast fitness was 0.77.

A14G C31G C33U G38C G58C G67U: the yeast fitness is no more than 0.5.

Regarding A14U A42U A57U A70U, the yeast fitness is no more than 0.5.

For the variant A14G U16A C33A C55U, the yeast fitness amounted to 0.67.

Take A14U A20C C31U A37G: the yeast fitness was no more than 0.5.

For the variant A14U C24A C30U A37G, the yeast fitness was no more than 0.5.

For A14G G18A U26A A70C, the yeast fitness was no more than 0.5.

As for A14U C24G C46G G52A, the yeast fitness was no more than 0.5.

Turning to A14G C31G G58A, the yeast fitness is no more than 0.5.

As for A14G C31U C55A G67A A70G, the yeast fitness was no more than 0.5.

Take A14U A43C C62U C66U: the yeast fitness was no more than 0.5.

Regarding A14G C60A, the yeast fitness amounted to 0.523.

On to A14G C60G, for which the yeast fitness stood at 0.507.

For the variant A14G G39C C55A A65G, the yeast fitness is no more than 0.5.

For the variant A14G G52C A70U, the yeast fitness is no more than 0.5.

As to A14U C24G C27U U54G, the yeast fitness was no more than 0.5.

For A14U A37U C61G C62U, the yeast fitness was no more than 0.5.

A14G U28C C61U: the yeast fitness is 0.577.

On to A14U A21G G39C A45G, for which the yeast fitness was no more than 0.5.

For the variant A14G G44A G67C, the yeast fitness is no more than 0.5.

Turning to A14G G23A G38C C46U, the yeast fitness was determined as 0.621.

A14G C30G A57G: the yeast fitness was no more than 0.5.

Turning to A14U A43G A57C C60G C61A, the yeast fitness was no more than 0.5.

Consider A14G C61U A70U, for which the yeast fitness was 0.835.

For the variant A14U A40U A42U G51A, the yeast fitness is 0.62.

For A14U A21G C34G A57U A69U, the yeast fitness came out at 0.655.

As for A14G G18C G52C C55A, the yeast fitness was no more than 0.5.

In the case of A14G G63C, the yeast fitness is 0.78.

Regarding A14U A21G G58A, the yeast fitness is no more than 0.5.

As to A14U A21U U32G A37G A45G C55A, the yeast fitness is no more than 0.5.

On to A14G C34A G38C, for which the yeast fitness worked out at 0.676.

On to A14G G48C C62U, for which the yeast fitness came to 0.654.

Consider A14G C49U U54C, for which the yeast fitness was no more than 0.5.

Consider A14G C46G, for which the yeast fitness is 0.989.

Turning to A14G G23A C34A, the yeast fitness was no more than 0.5.

In the case of A14G U53C, the yeast fitness came out at 0.775.

For A14G U53A, the yeast fitness came out at 0.63.

With A14G G23C C27A, the yeast fitness was no more than 0.5.

On to A14U A45U U47A, for which the yeast fitness is no more than 0.5.

For the variant A14G G68C, the yeast fitness was found to be 0.78.

In the case of A14G G68U, the yeast fitness was 0.826.

On to A14G G18C C29G G56C, for which the yeast fitness is no more than 0.5.

Consider A14U A15C G39C, for which the yeast fitness amounted to 0.546.

As to A14G C33U G38A C55U, the yeast fitness is no more than 0.5.

Consider A14G U19A C34U, for which the yeast fitness is no more than 0.5.

For the variant A14G G38C A57G A70G, the yeast fitness was no more than 0.5.

In the case of A14G C66G, the yeast fitness worked out at 0.761.

On to A14G C34A G38C G48A A69C, for which the yeast fitness was no more than 0.5.

As to A14U A20C C31G C66A, the yeast fitness was no more than 0.5.

In the case of A14G G56A, the yeast fitness amounted to 0.805.

In the case of A14U A15C G25C, the yeast fitness is no more than 0.5.

As for A14U A37U C66U, the yeast fitness is no more than 0.5.

As to A14G G23A A40U A42C G58C, the yeast fitness is no more than 0.5.

For A14G G50C C66U, the yeast fitness is no more than 0.5.

A14U A20C C24A: the yeast fitness came out at 0.554.

Regarding A14U A20C C24U, the yeast fitness is no more than 0.5.

With A14G G23A C29G G68C, the yeast fitness was no more than 0.5.

Turning to A14U A20G C30G A42C A70G, the yeast fitness was no more than 0.5.

Turning to A14G U32C A42C A57U C61G, the yeast fitness was no more than 0.5.

Consider A14G C34G A43C A70G, for which the yeast fitness is no more than 0.5.

Take A14U A37U U59A: the yeast fitness is no more than 0.5.

As for A14U A43G C62U, the yeast fitness is no more than 0.5.

Regarding A14G C62A, the yeast fitness was 0.533.

Regarding A14G G17A A37U A43U C62G, the yeast fitness is no more than 0.5.

For the variant A14G C30U A42G A57U, the yeast fitness was no more than 0.5.

For the variant A14G C31A U47C A70U, the yeast fitness is no more than 0.5.

With A14U A21U G58C, the yeast fitness was no more than 0.5.

Consider A14U C22A A57C, for which the yeast fitness was no more than 0.5.

With A14G U47G C62U, the yeast fitness is no more than 0.5.

In the case of A14U A21G G39C A45G G50U U53C, the yeast fitness is no more than 0.5.

Turning to A14U A15G C34G C61U, the yeast fitness was no more than 0.5.

For A14U A21U A69C, the yeast fitness came out at 0.566.

A14U C24G C31A A40G G44C C55U: the yeast fitness was no more than 0.5.

For the variant A14U A21U C31U A43U G44C, the yeast fitness was no more than 0.5.

Consider A14G C33A, for which the yeast fitness was 0.516.

As for A14G C33G, the yeast fitness was no more than 0.5.

On to A14G C33U, for which the yeast fitness is 0.616.

Turning to A14G U26C, the yeast fitness worked out at 0.879.

As to A14G U26C G68A, the yeast fitness is 0.557.

In the case of A14U A42U C61U C66U, the yeast fitness is no more than 0.5.

For the variant A14U A20U A36U, the yeast fitness amounted to 0.568.

In the case of A14G C31G A45G G56U, the yeast fitness was no more than 0.5.

Consider A14U C22A A43G C49U, for which the yeast fitness was no more than 0.5.

Consider A14G C31U C49U, for which the yeast fitness was determined as 0.809.

On to A14G C31U C49A, for which the yeast fitness was no more than 0.5.

Take A14U A36G A40G A65U: the yeast fitness is no more than 0.5.

Turning to A14G U19C A20U, the yeast fitness is 0.773.

For A14U A20U G52U, the yeast fitness worked out at 0.591.

In the case of A14G C30G A36C A69U, the yeast fitness was no more than 0.5.

A14G G17C G39A: the yeast fitness is no more than 0.5.

Regarding A14U A42C U54A G67C A69U, the yeast fitness was no more than 0.5.

As to A14U C24A C55G, the yeast fitness is no more than 0.5.

A14G C34U A40G: the yeast fitness amounted to 0.541.

A14G C34A C60A: the yeast fitness is no more than 0.5.

With A14U A36U G38A, the yeast fitness was no more than 0.5.

As to A14G U26G A43C C46A, the yeast fitness was no more than 0.5.

In the case of A14U A36C, the yeast fitness is 0.586.

A14U A36U: the yeast fitness is 0.531.

Take A14G G52A G56C A65G: the yeast fitness was no more than 0.5.

In the case of A14G G25A, the yeast fitness amounted to 0.856.

Consider A14G G25C, for which the yeast fitness came out at 0.976.

As to A14U C22U G25A C55G C60U G68C, the yeast fitness is no more than 0.5.

With A14G G39C G68A A70U, the yeast fitness is no more than 0.5.

In the case of A14U A45U, the yeast fitness is 0.572.

A14U A45C: the yeast fitness is 0.653.

For A14U A21G A70C, the yeast fitness was determined as 0.543.

On to A14U A15G U53G, for which the yeast fitness was no more than 0.5.

With A14G U19C U35C A40G, the yeast fitness was no more than 0.5.

As to A14U A20C C27U U35C G48A A70U, the yeast fitness is no more than 0.5.

As to A14U A20G, the yeast fitness is 0.749.

In the case of A14U A20U, the yeast fitness was 0.588.

For the variant A14G C62G G68A, the yeast fitness is no more than 0.5.

In the case of A14G C31U A42U A69U, the yeast fitness turned out to be 0.544.
